Measured values: ChEMBL document CHEMBL1159376, “Potential cancer chemopreventive constituents of the seeds of Dipteryx odorata (tonka bean)” (J Nat Prod, 2003)

Columns and labels:
[1] = Growth inhibition of mouse Hepa-1c1c7 cells; type: functional, cell-based
[2] = Chemoprevention index, ratio of IC50 for mouse Hepa-1c1c7 cells to drug level required to double quinone reductase activity in mouse Hepa-1c1c7 cells; type: functional
[3] = Inhibition of 7,12-dimethylbenz[a]anthracene-induced […] lesions in mouse mammary organ culture model at 10 ug/ml; type: functional; details: Mammary gland
Procedure, shortened: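 Mouse mammary glands in organ culture with 7,12-dimethylbenz[a]anthracene-induced preneoplastic lesions. Samples were tested at 10 µg/mL, with sulforaphane at 1 µg/mL as positive control. The read-out was percent inhibition of lesion formation.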

[4] = tissue or blood; details: Mus musculus, Mammary gland, read-out: INH

Compound | IC50 [1] [µM] | Ratio [2] | inhibition at 10 µg/mL [3] [%] | inhibition at 1 µg/mL [4] [%]
COc1cc(/C=C2\Oc3cc(O)ccc3C2=O)ccc1O | 34.6 | 5.4 | 48.2 | 
COc1cc(C2Oc3c(OC)cc(/C=C/C=O)cc3C2CO)ccc1O (racemic) | 48.5 | 3.2 |  | 
O=C(/C=C/c1ccc(O)cc1)c1ccc(O)cc1O [ISOLIQUIRITIGENIN] | 27.3 | 7.2 | 76 | 
C[S+]([O-])CCCCN=C=S (centres undefined) [SULFORAPHANE] | 27.3 | 7.2 |  | 83.7
O=C1/C(=C/c2ccc(O)c(O)c2)Oc2cc(O)ccc21 [SULFURETIN] | 78.5 | 3.8 | 58.5 | 
